Screening data from PubChem BioAssay.
MrgX1 agonist: activates human MrgX1 receptor signaling; 310,000 tested, 0.44% active; AID 588627; B-score at 10 µM; MrgX1-HEK293 cells, Fluo-4 calcium fluorescence, agonist mode; stronger effect = higher value;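 active = calcium response B-score plate-corrected fluorescence ratio at least 3 library SD, with starting fluorescence B-score inside 5 SD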
Target sequence (Q96LB2 whole entry, looked up): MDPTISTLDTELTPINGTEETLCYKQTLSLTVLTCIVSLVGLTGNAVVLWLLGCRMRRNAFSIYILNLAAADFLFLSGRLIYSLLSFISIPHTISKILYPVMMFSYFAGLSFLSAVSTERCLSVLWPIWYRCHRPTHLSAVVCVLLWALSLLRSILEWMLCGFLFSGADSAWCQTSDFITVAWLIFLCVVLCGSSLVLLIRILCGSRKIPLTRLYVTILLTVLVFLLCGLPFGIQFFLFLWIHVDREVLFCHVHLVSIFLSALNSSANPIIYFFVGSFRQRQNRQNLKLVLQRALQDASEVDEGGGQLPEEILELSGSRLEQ
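times = overnight plating, then 30 min 37 °C plus 30 min room-temperature dye loading | assay system = stable human MrgX1 HEK293 cell line | input = fifteen thousand cells per well | signal = kinetic calcium dye fluorescence, Fluo-4 NW | dosing = compound delivered in addition one of three | read-out = B-scored fluorescence response ratio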
RGS4 pot: potentiators or activators of RGS4 | HEK293 M3R/inducible RGS4, carbachol calcium flux Fluo4; stronger effect = lower value | B-score at 10 µM | 310,000 tested, 0.92% active | AID 463111;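 active = B-score of the integrated calcium signal more than 4 SD below the library mean, with starting fluorescence not abnormally high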;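 also: negative B-score means reduced calcium response which marks RGS4 activation or potentiation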
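System – HEK293 FlpIn-TREx cells, stable M3R, doxycycline-inducible RGS4 · Reagent – ECmax carbachol challenge · Times – compound preincubation 20 min at room temperature before agonist · Technique – Fluo4 fluorescence kinetic imaging of calcium · Measure – B score of integrated Fluo4 ratio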
RGS4 inh: inhibitors of human RGS4 | P49798 | 310,000 tested, 0.45% active | B-score at 10 µM | HEK293 M3R/RGS4 inducible, Fluo-4 calcium flux; stronger effect = higher value; triggered by carbachol at its EC20;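 active = B-score, a plate-corrected calcium signal, over three deviations above library mean, with baseline fluorescence within five deviations of library mean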;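 also: RGS4 expression induced by doxycycline in cells with stable M3 receptor; B-score is computed from the integrated fluorescence ratio over baseline after carbachol; higher B-score means a larger calcium signal and so more RGS4 inhibition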
Target sequence (P49798 whole entry, looked up): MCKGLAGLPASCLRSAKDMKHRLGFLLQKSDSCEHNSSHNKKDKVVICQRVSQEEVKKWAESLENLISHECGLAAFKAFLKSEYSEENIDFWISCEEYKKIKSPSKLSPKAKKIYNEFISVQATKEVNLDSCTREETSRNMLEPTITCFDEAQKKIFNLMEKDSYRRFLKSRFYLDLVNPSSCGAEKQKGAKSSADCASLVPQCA
MrgX1 allo act: human MrgX1 positive allosteric modulation, primary screen; Q96LB2; MrgX1-HEK293, Fluo-4 calcium flux, FDSS; stronger effect = higher value; B-score at 10 µM; 310,000 tested, 0.63% active; AID 588675;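 active = plate-corrected calcium response at least 3 library SD above typical, normal starting fluorescence, not activating the receptor alone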;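 also: compound read alongside a low EC10 to EC30 dose of BAM8-22 agonist; peak minus trough fluorescence over baseline measured at the second addition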
MrgX1 antag: antagonists of human MrgX1 receptor; MRGX1-HEK293 calcium flux, Fluo-4, BAM8-22 antagonism; stronger effect = lower value; B-score at 10 µM; 310,000 tested, 1.3% active;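 active = calcium-response B-score plate-corrected more than 3 library SD below zero, starting fluorescence within 5 deviations, no agonist response on first addition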;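 also: peak minus trough fluorescence over baseline after final BAM8-22 challenge near maximal dose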
MrgX1 antag conf: confirmation of human MrgX1 receptor antagonists; 2,300 tested, 19% active; remaining BAM8-22 calcium response % of control (stronger effect = lower value), % at 10 µM; MrgX1-HEK293, BAM8-22 calcium flux, Fluo-4; stronger effect = lower value; AID 602420; shares compounds with MrgX1 antag;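 active = remaining agonist calcium response no higher than 100% minus 3 SD of agonist-only control wells, with starting fluorescence near control levels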;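 also: agonist BAM8-22 given at a near maximal EC90 to ECmax level; peak minus minimum fluorescence divided by baseline after agonist addition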
HEK293 Ca flux: MrgX1 antagonist counter-screen hit in parental HEK293 cells | shares compounds with MrgX1 antag | Fluo-4 calcium fluorescence, FDSS | fluorescence ratio F(max-min)/F0 at 10 µM | 4,000 tested, 2% active | AID 624111;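 active = duplicate-averaged calcium fluorescence ratio at least three times the standard deviation of buffer wells, a nonspecific response in parental cells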
HEK293 Ca counter: counter-screen for MrgX1 allosteric activators: effect in parental HEK293 cells. shares compounds with MrgX1 antag. parental HEK293 calcium flux, Fluo-4 fluorescence ratio; stronger effect = higher value. fluorescence ratio F(max-min)/F0 at 10 µM. 4,000 tested, 0.4% active. AID 624114;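 active = calcium fluorescence ratio, averaged over duplicates, at least 3 SD of the buffer-well ratio, meaning a nonspecific response in receptor-free cells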;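 also: untransfected parental HEK293 lacking MrgX1 used as counterscreen for MrgX1 allosteric activators; fluorescence change taken during the second addition on a kinetic imager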
HEK293 Ca cntr2: activity in parental HEK293 cells lacking MrgX1 receptor; 4,000 tested, 8.7% active; fluorescence ratio F(max-min)/F0 at 10 µM; Fluo-4 calcium fluorescence (FDSS); stronger effect = higher value; shares compounds with MrgX1 antag;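 active = calcium fluorescence ratio at least three times the spread of buffer wells, meaning a non-specific response in parental cells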
Hits are given with their value. Most compounds without a hit are left out; they make up all but 3.5% or so of the library.

`O=Cc1cn(CC(O)Cn2cc(C=O)c3ccccc32)c2ccccc12` gave MrgX1 agonist inactive, RGS4 pot inactive, RGS4 inh inactive, MrgX1 allo act inactive and MrgX1 antag inactive.
Screening CC(=O)c1ccc(NC(=S)NCCc2cccc(Cl)c2)cc1 returned MrgX1 agonist inactive, RGS4 pot inactive, RGS4 inh inactive, MrgX1 allo act inactive and MrgX1 antag inactive.
Cc1ccc(NC(=O)c2[nH]cnc2C(=O)NN)cc1 was read as MrgX1 agonist inactive, RGS4 pot inactive, RGS4 inh inactive, MrgX1 allo act inactive and MrgX1 antag inactive.
Screening COc1cc(CNn2cn[nH]c2=S)ccc1OCC(=O)NC(C)(C)C returned MrgX1 agonist inactive, RGS4 pot inactive, RGS4 inh inactive, MrgX1 allo act inactive, MrgX1 antag -4.6, MrgX1 antag conf inactive, HEK293 Ca flux inactive, HEK293 Ca counter inactive and HEK293 Ca cntr2 inactive.
For CC(Oc1ccccc1Cl)C(=O)Nc1ccccc1C(=O)N1CCOCC1 (stereo not given) the results were MrgX1 agonist inactive, RGS4 pot inactive, RGS4 inh inactive, MrgX1 allo act inactive and MrgX1 antag inactive.
CCOC(=O)C1CCN(C(=O)CCCN2C(=O)c3ccccc3C2=O)CC1 was read as MrgX1 agonist inactive, RGS4 pot inactive, RGS4 inh inactive, MrgX1 allo act inactive, MrgX1 antag -10, MrgX1 antag conf inactive, HEK293 Ca flux inactive, HEK293 Ca counter inactive and HEK293 Ca cntr2 inactive.
Screening C[C@]12CCC(O)CC1CCC1C2CC[C@]2(C)C(c3cc(C(F)(F)F)n[nH]3)CCC12 (stereo not given in full) returned MrgX1 agonist inactive, RGS4 pot inactive, RGS4 inh inactive, MrgX1 allo act inactive and MrgX1 antag inactive.
Screening O=c1c(Cl)c(O)c2cccc3c4ccccc4n1c23 returned MrgX1 agonist inactive, RGS4 pot inactive, RGS4 inh inactive, MrgX1 allo act inactive and MrgX1 antag inactive.
CCOc1cnc(-c2ccc(OC)cc2)o1 was read as MrgX1 agonist inactive, RGS4 pot inactive, RGS4 inh inactive, MrgX1 allo act inactive, MrgX1 antag -4.6, MrgX1 antag conf inactive, HEK293 Ca flux inactive, HEK293 Ca counter inactive and HEK293 Ca cntr2 inactive.
C=C(C)C(=O)Nc1cccc(C2=NOC3(C2)C[C@@H](C(N)=O)N(C(=O)/C=C/C=C/C)C3)c1 (stereo not given in full) was read as MrgX1 agonist inactive, RGS4 pot inactive, RGS4 inh inactive, MrgX1 allo act inactive and MrgX1 antag inactive.
Cc1cccc(C)c1NC(=O)CSc1ncnc2nc[nH]c12 was read as MrgX1 agonist inactive, RGS4 pot inactive, RGS4 inh inactive, MrgX1 allo act inactive, MrgX1 antag -4.7, MrgX1 antag conf inactive, HEK293 Ca flux inactive, HEK293 Ca counter inactive and HEK293 Ca cntr2 inactive.
For COc1ccccc1N1CCN(C(=O)CSc2nc3ccccc3nc2N2CCCCC2)CC1 the results were MrgX1 agonist inactive, RGS4 pot inactive, RGS4 inh inactive, MrgX1 allo act inactive and MrgX1 antag inactive.
Screening O=C(O)C1CCC(CNS(=O)(=O)c2ccccc2)CC1 (stereo not given) returned MrgX1 agonist inactive, RGS4 pot inactive, RGS4 inh inactive, MrgX1 allo act inactive and MrgX1 antag inactive.
For CCOC(=O)c1cnn(C)c1NC(=O)c1ccc([N+](=O)[O-])cc1 the results were MrgX1 agonist inactive, RGS4 pot inactive, RGS4 inh inactive, MrgX1 allo act inactive and MrgX1 antag inactive.
`COCCN(CCOC)C(=O)c1cc2sc3ccccc3c2s1` gave MrgX1 agonist inactive, RGS4 pot inactive, RGS4 inh inactive, MrgX1 allo act inactive and MrgX1 antag inactive.
Screening CC(=O)c1ccccc1OC(=O)CCN1C(=O)C2C3C=CC(C4CC34)C2C1=O (stereo not given) returned MrgX1 agonist inactive, RGS4 pot inactive, RGS4 inh inactive, MrgX1 allo act inactive, MrgX1 antag -4.54, MrgX1 antag conf inactive, HEK293 Ca flux inactive, HEK293 Ca counter inactive and HEK293 Ca cntr2 inactive.
For Oc1ccc(N2CCN(C(c3ccncc3)c3nnnn3C3CCCC3)CC2)cc1 (stereo not given) the results were MrgX1 agonist inactive, RGS4 pot inactive, RGS4 inh inactive, MrgX1 allo act inactive, MrgX1 antag -8.1, MrgX1 antag conf inactive, HEK293 Ca flux inactive, HEK293 Ca counter inactive and HEK293 Ca cntr2 inactive.
Cc1cc(C)n2ncc(C(=O)Nc3cccc(O)c3)c2n1 was read as MrgX1 agonist inactive, RGS4 pot inactive, RGS4 inh inactive, MrgX1 allo act inactive, MrgX1 antag -5.9, MrgX1 antag conf inactive, HEK293 Ca flux inactive, HEK293 Ca counter inactive and HEK293 Ca cntr2 inactive.
`COC(=O)C1CCN(S(C)(=O)=O)CC1` gave MrgX1 agonist inactive, RGS4 pot inactive, RGS4 inh inactive, MrgX1 allo act inactive, MrgX1 antag -4.6, MrgX1 antag conf inactive, HEK293 Ca flux inactive, HEK293 Ca counter inactive and HEK293 Ca cntr2 inactive.
O=C(O)c1cc(-c2cccc(Cl)c2)nc2nc(N3CCCCC3)sc12 was read as MrgX1 agonist inactive, RGS4 pot inactive, RGS4 inh inactive, MrgX1 allo act inactive and MrgX1 antag inactive.
Screening Cc1ccc(C(C)C)c(OCC(=O)N2CCOCC2)c1 returned MrgX1 agonist inactive, RGS4 pot inactive, RGS4 inh inactive, MrgX1 allo act inactive, MrgX1 antag -6, MrgX1 antag conf inactive, HEK293 Ca flux inactive, HEK293 Ca counter inactive and HEK293 Ca cntr2 inactive.
`CCOc1ccc(-c2nnn(CC(=O)c3cc(OC)ccc3OC)n2)cc1` gave MrgX1 agonist inactive, RGS4 pot inactive, RGS4 inh inactive, MrgX1 allo act inactive, MrgX1 antag -4.7, MrgX1 antag conf 81%, HEK293 Ca flux inactive, HEK293 Ca counter inactive and HEK293 Ca cntr2 inactive.
For CC(=O)c1ccc(NC(=O)c2cnn3c(C(F)F)cc(C4CC4)nc23)cc1 the results were MrgX1 agonist inactive, RGS4 pot inactive, RGS4 inh inactive, MrgX1 allo act inactive, MrgX1 antag -5, MrgX1 antag conf inactive, HEK293 Ca flux inactive, HEK293 Ca counter inactive and HEK293 Ca cntr2 inactive.
For CC(=O)NC(CC(=O)NNC(=O)c1cc2ccccc2cc1O)c1ccccc1 (stereo not given) the results were MrgX1 agonist inactive, RGS4 pot inactive, RGS4 inh inactive, MrgX1 allo act inactive and MrgX1 antag inactive.
`CN(C)S(=O)(=O)c1ccc(Cl)c(C(=O)Nc2cccc3ncccc23)c1` gave MrgX1 agonist inactive, RGS4 pot inactive, RGS4 inh inactive, MrgX1 allo act inactive and MrgX1 antag inactive.
